Measurements from ChEMBL document CHEMBL3593206, “SAR Studies of Exosite-Binding Substrate-Selective Inhibitors of A Disintegrin And Metalloprotease 17 (ADAM17) and Application as Selective in Vitro Probes” (J Med Chem, 2015).
pIC50: −log10 of the molar value.

Assays:
[1] = target: T1, Disintegrin and metalloproteinase domain-containing protein 10 (Homo sapiens) (UniProt O14672); test: Inhibition of ADAM10 (unknown origin) at 100 uM preincubated for 30 mins followed by substrate addition measured every 30 mins for 2 hrs by fluorescence assay relative to control
T1 sequence (whole entry): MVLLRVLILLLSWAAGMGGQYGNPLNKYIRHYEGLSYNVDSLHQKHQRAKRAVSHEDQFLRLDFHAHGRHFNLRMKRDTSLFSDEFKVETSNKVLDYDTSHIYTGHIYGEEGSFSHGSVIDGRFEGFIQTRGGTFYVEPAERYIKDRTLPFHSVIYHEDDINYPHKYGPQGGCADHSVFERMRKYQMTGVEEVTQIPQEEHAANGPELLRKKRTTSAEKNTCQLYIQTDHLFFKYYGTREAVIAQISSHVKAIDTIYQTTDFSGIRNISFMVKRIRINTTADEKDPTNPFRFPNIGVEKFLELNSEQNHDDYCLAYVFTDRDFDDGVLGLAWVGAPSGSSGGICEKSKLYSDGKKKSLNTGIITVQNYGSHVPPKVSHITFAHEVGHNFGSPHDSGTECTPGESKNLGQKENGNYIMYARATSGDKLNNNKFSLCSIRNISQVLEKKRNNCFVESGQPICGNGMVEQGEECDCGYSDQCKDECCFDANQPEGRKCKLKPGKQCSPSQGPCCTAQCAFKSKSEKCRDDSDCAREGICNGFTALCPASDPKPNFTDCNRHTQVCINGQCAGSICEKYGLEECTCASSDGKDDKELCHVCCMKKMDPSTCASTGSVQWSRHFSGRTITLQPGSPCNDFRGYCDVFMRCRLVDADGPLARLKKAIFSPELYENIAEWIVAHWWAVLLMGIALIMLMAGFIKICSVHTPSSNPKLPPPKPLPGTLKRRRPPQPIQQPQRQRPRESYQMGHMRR
Method in brief: (§1)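 Enzyme at 30 nM (3× solution) in 10 mM Hepes, 0.001% Brij-35, pH 7.5. Inhibitor series of 10 points, 1:3, from 300 μM, preincubated 30 min at RT. Glycosylated substrate added from a 30 μM 3× solution. Fluorescence (ex 360/em 460 nm) read every 30 min for 2 h. Inhibition taken from hydrolysis rates against substrate-only and substrate-plus-enzyme wells.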

[2] = target: T2, 72 kDa type IV collagenase (Homo sapiens, UniProt P08253); test: Inhibition of MMP2 (unknown origin) using Mca-KLPGL-Dnp-AR as substrate at 100 uM preincubated for 30 mins followed by substrate addition measured after 1 hr by fluorescence assay relative to control
Method in brief: (§2)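 Inhibitor as 10-point 1:3 dilutions from 300 μM, 30 min at RT. Substrate added from a 30 μM 3× solution. Single fluorescence read (ex 324/em 393 nm) after 1 h at RT.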
Target sequence in this assay (P08253 110-660 limits assumed): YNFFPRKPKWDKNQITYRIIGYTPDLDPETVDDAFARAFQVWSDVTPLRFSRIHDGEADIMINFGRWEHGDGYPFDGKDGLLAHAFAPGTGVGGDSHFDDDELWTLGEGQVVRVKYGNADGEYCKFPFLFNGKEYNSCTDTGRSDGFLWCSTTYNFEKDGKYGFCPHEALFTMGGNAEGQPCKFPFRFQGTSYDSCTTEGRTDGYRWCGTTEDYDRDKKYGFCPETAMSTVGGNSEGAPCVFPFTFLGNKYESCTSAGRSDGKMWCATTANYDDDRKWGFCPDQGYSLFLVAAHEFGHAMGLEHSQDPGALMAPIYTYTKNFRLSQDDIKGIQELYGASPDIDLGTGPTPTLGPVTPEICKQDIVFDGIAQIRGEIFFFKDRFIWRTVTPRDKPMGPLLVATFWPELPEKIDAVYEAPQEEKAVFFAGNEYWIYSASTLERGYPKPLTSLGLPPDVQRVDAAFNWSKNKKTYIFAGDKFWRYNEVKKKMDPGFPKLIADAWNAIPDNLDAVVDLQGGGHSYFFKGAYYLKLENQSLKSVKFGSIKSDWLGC

Neutrophil collagenase [3] = target: T3, Neutrophil collagenase (Homo sapiens, UniProt P22894); test: Inhibition of MMP8 (unknown origin) using Mca-KLPGL-Dnp-AR as substrate at 100 uM preincubated for 30 mins followed by substrate addition measured after 1 hr by fluorescence assay relative to control; method in brief: as §2
Target sequence in this assay (P22894 101-467 limits assumed): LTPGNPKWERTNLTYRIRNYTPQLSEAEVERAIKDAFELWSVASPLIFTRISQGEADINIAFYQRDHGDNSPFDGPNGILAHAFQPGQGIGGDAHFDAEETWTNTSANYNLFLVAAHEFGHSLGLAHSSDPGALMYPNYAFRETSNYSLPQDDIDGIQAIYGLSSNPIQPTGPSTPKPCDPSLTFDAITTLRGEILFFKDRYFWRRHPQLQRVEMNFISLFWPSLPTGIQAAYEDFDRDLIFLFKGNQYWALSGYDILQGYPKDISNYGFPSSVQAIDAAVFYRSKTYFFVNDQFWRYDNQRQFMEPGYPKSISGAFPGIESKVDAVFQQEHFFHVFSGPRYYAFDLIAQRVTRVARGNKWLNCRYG

[4] = target: T4, Matrix metalloproteinase-9 (Homo sapiens, UniProt P14780); test: Inhibition of MMP9 (unknown origin) using Mca-KLPGL-Dnp-AR as substrate at 100 uM preincubated for 30 mins followed by substrate addition measured after 1 hr by fluorescence assay relative to control; method in brief: as §2
T4 sequence (P14780 whole entry): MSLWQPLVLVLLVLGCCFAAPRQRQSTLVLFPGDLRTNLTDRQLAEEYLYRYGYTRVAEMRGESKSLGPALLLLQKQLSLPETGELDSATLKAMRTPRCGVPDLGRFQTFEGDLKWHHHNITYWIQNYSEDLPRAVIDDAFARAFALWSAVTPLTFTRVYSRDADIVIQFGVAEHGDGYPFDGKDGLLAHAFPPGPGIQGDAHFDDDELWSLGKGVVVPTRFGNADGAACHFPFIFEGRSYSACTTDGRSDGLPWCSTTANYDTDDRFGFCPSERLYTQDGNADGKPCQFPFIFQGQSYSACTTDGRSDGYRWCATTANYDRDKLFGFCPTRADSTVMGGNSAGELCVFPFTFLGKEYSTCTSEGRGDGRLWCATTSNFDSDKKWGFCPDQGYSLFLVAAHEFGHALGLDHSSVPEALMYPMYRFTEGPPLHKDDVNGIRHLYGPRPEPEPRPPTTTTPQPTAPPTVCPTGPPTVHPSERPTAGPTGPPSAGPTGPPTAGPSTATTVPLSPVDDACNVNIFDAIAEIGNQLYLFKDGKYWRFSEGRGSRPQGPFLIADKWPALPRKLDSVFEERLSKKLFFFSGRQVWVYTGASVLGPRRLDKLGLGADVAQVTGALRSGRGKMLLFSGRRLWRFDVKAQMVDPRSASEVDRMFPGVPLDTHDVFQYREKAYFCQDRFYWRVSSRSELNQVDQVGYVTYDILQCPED

[5] = target: T5, Matrix metalloproteinase-14 (Homo sapiens, UniProt P50281); test: Inhibition of MMP14 (unknown origin) using Mca-KLPGL-Dnp-AR as substrate at 100 uM preincubated for 30 mins followed by substrate addition measured after 1 hr by fluorescence assay relative to control
[6] = target: T6, Disintegrin and metalloproteinase domain-containing protein 17 (Homo sapiens, UniProt P78536); test: Inhibition of ADAM17 (unknown origin) at 100 uM preincubated for 30 mins followed by substrate addition measured every 30 mins for 2 hrs by fluorescence assay relative to control; method in brief: as §1
T6 sequence (P78536 whole entry, the tested form may be a part): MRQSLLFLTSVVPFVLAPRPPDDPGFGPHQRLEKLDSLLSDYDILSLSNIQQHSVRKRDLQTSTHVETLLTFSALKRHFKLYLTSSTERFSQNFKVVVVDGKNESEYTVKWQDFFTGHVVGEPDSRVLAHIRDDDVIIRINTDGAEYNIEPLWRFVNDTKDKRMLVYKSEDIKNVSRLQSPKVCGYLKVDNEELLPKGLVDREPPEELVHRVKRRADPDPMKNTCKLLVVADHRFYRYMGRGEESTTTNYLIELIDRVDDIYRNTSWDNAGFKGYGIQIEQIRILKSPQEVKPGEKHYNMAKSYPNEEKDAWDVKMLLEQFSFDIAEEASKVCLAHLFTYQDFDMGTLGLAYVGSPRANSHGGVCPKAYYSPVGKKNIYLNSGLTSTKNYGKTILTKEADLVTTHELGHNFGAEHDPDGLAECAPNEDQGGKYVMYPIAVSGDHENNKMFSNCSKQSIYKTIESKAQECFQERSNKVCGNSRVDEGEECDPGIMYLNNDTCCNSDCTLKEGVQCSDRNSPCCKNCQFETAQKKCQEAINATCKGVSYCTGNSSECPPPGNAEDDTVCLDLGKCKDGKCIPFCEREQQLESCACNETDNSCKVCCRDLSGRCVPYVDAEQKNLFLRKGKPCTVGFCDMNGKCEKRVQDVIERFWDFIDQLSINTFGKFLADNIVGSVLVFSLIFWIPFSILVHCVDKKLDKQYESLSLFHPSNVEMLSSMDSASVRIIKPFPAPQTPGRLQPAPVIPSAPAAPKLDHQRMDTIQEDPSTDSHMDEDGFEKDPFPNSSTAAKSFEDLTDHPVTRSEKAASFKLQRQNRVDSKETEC

[7] = target: T6, Disintegrin and metalloproteinase domain-containing protein 17; test: Inhibition of ADAM17 in human THP1 cells assessed as inhibition of LPS-stimulated TNFalpha cleavage at 25 uM after 1 hr by AlphaScreen assay relative to control; format: cell-based; settings: THP-1
Method in brief: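 THP-1 cells grown in RPMI 1640 with 10% FBS and 0.05 mM 2-mercaptoethanol; 3000 cells per well. Compound given in 3% DMSO for 1 h, then LPS added (1 μg/mL final) and cells incubated overnight at 37 °C. TNFα detected by AlphaScreen using anti-TNFα acceptor beads and streptavidin donor beads, each step 1 h in the dark at RT.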

[8] = target: T6, Disintegrin and metalloproteinase domain-containing protein 17; test: Inhibition of ADAM17 in human A549 cells assessed as inhibition of PMA-stimulated heregulin shedding at 40 uM incubated for 1 hr followed by PMA stimulation measured after 1 hr; format: cell-based
Method in brief: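 Heregulin shedding in A549 cells, with all compounds tested at 40 μM.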

[9] = target: T1, Disintegrin and metalloproteinase domain-containing protein 10 (Homo sapiens); test: Inhibition of ADAM10 in human A549 cells assessed as inhibition of betacellulin shedding at 40 uM after 1 hr by ELISA; format: cell-based
Method in brief: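 A549 cells were tested for betacellulin shedding at 40 μM, with Marimastat at 10 μM as control.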

[10] = target: T6, Disintegrin and metalloproteinase domain-containing protein 17; test: Inhibition of ADAM17 in human A549 cells assessed as effect on PMA-stimulated TGFalpha shedding up to 100 uM preincubated for 1 hr followed by PMA stimulation measured after 1 hr by ELISA; format: cell-based
Method in brief: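 TGFα shedding from PMA-treated A549 cells tested up to 100 μM. Marimastat at 10 μM served as control, with a non-PMA-treated control included; soluble TGFα measured in the supernatant.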

[11] = target: T7, Disintegrin and metalloproteinase domain-containing protein 10 (Homo sapiens, UniProt O14672); test: Inhibition of ADAM10 (unknown origin) preincubated for 30 mins followed by substrate addition measured every 30 mins for 2 hrs by fluorescence assay; method in brief: as §1
T7 sequence (O14672 whole entry): T1 sequence (whole entry)

[12] = target: T6, Disintegrin and metalloproteinase domain-containing protein 17; test: Inhibition of ADAM17 (unknown origin) preincubated for 30 mins followed by substrate addition measured every 30 mins for 2 hrs by fluorescence assay; method in brief: as §1
[13] = target: T2, 72 kDa type IV collagenase; test: Inhibition of MMP2 (unknown origin) using Mca-KLPGL-Dnp-AR as substrate preincubated for 30 mins followed by substrate addition measured after 1 hr by fluorescence assay; method in brief: as §2
Target sequence in this assay (P08253 whole entry): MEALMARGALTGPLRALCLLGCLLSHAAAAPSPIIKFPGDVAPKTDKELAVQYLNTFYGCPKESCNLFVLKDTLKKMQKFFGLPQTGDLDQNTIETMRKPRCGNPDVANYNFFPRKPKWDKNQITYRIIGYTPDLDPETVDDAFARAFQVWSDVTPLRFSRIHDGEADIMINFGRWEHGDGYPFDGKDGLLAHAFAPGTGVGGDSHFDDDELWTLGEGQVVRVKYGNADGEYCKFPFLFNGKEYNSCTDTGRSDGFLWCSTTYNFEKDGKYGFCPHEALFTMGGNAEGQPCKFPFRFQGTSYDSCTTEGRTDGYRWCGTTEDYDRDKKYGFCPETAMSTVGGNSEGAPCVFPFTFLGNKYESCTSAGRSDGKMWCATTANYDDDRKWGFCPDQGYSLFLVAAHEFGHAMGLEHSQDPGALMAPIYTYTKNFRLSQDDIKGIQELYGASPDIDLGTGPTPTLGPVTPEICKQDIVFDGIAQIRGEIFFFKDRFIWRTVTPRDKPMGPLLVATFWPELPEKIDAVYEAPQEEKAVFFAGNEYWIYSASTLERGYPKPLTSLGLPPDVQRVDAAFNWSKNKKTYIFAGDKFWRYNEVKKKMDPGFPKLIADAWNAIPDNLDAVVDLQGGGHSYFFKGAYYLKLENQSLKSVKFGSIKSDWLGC

Neutrophil collagenase [14] = target: T3, Neutrophil collagenase; test: Inhibition of MMP8 (unknown origin) using Mca-KLPGL-Dnp-AR as substrate preincubated for 30 mins followed by substrate addition measured after 1 hr by fluorescence assay; method in brief: as §2
Target sequence in this assay (P22894 whole entry): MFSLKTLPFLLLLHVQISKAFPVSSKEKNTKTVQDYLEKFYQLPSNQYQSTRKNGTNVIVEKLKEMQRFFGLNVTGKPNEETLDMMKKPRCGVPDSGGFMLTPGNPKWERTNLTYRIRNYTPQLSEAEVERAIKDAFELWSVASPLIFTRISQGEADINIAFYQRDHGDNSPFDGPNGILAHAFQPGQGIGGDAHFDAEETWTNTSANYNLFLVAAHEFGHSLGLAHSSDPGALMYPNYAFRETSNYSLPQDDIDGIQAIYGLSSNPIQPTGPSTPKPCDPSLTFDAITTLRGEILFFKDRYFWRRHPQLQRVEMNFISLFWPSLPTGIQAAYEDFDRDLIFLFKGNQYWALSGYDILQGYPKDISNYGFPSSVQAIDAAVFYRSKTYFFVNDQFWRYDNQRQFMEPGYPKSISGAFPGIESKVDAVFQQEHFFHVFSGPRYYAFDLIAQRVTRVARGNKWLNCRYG

[15] = target: T4, Matrix metalloproteinase-9; test: Inhibition of MMP9 (unknown origin) using Mca-KLPGL-Dnp-AR as substrate preincubated for 30 mins followed by substrate addition measured after 1 hr by fluorescence assay; method in brief: as §2
[16] = target: T5, Matrix metalloproteinase-14; test: Inhibition of MMP14 (unknown origin) using Mca-KLPGL-Dnp-AR as substrate preincubated for 30 mins followed by substrate addition measured after 1 hr by fluorescence assay; method in brief: as §2
[17] = Cytotoxicity against CHOK1 cells assessed as inhibition of cell viability up to 33 uM after 72 hrs by CellTiter-Glo assay; format: cell-based, Cricetulus griseus; settings: chinese hamster, cho-k1, 72 h
A549 = test: Cytotoxicity against human A549 cells assessed as inhibition of cell viability up to 33 uM after 72 hrs by CellTiter-Glo assay; format: cell-based; settings: a549, 72 h
HepG2 = test: Cytotoxicity against human HepG2 cells assessed as inhibition of cell viability up to 33 uM after 72 hrs by CellTiter-Glo assay; format: cell-based; settings: hepg2, 72 h
MDA-MB-231 = test: Cytotoxicity against human MDA-MB-231 cells assessed as inhibition of cell viability up to 33 uM after 72 hrs by CellTiter-Glo assay; format: cell-based; settings: mda-mb-231, 72 h
[18] = target: T6, Disintegrin and metalloproteinase domain-containing protein 17; test: Inhibition of ADAM17 in HTSMC assessed as inhibition of LPS-stimulated IL-8 shedding at 10 uM preincubated for 30 mins followed by LPS challenge measured after 4 to 24 hrs by ELISA
Method in brief: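 HTSMCs stimulated with LPS for IL-8 release; compounds at 10 μM. Mean ± SEM, n = 3 from three independent experiments; one-way ANOVA with Dunnett post hoc test.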

[19] = target: T1, Disintegrin and metalloproteinase domain-containing protein 10 (Homo sapiens); test: Inhibition of ADAM10 in HTSMC assessed as inhibition of PMA-stimulated release of CXCL16 at 10 uM preincubated for 30 mins followed by PMA challenge measured after 4 to 24 hrs by ELISA
[20] = target: T1, Disintegrin and metalloproteinase domain-containing protein 10 (Homo sapiens); test: Inhibition of ADAM10 in HTSMC assessed as inhibition of constitutive release of fractalkine/CX3CL1 at 10 uM preincubated for 30 mins measured after 4 to 24 hrs by ELISA

O=C1NCC(Cc2ccccc2)N(C[C@@H]2CCCN2C[C@@H](CC2CCCCC2)N2C[C@H](Cc3ccccc3)N(CCc3ccccc3)C(=O)C2=O)C1=O (single isomer, unassigned)
inhibition [1]: 0%
inhibition [2]: 0%
inhibition (Neutrophil collagenase [3]): 0%
inhibition [4]: 0%
inhibition [5]: 0%
inhibition [6]: 100%
inhibition [7]: 0%
inhibition [8]: 34%
inhibition [9]: 0%
inhibition [10]: 0%

CCC[C@H]1CNC(=O)C(=O)N1C[C@@H]1CCCN1C[C@H](Cc1ccc(O)cc1)N1C[C@H](Cc2ccc(O)cc2)N(CC2CCCC2)C(=O)C1=O
pIC50 [11]: < 4.00
pIC50 [12]: 4.46

CCC[C@H]1CNC(=O)C(=O)N1C[C@@H]1CCCN1C[C@H](Cc1ccc(O)cc1)N1C[C@@H](Cc2ccc(O)cc2)N(CCC23CC4CC(CC(C4)C2)C3)C(=O)C1=O
pIC50 [11]: < 4.00
pIC50 [12]: 5.27

CCC[C@H]1CNC(=O)C(=O)N1C[C@@H]1CCCN1C[C@H](Cc1ccc(O)cc1)N1C[C@H](Cc2ccc(O)cc2)N(CCC23CC4CC(CC(C4)C2)C3)C(=O)C1=O
pIC50 [11]: < 4.00
pIC50 [12]: 5.23

O=C1NC[C@@H](Cc2ccc3ccccc3c2)N(C[C@@H]2CCCN2C[C@H](Cc2ccc(O)cc2)N2C[C@H](Cc3ccc(O)cc3)N(CCC34CC5CC(CC(C5)C3)C4)C(=O)C2=O)C1=O
pIC50 [11]: < 4.00
pIC50 [12]: 5.09

CCCC[C@H]1CN([C@@H](Cc2ccc(O)cc2)CN2CCC[C@H]2CN2C(=O)C(=O)NC[C@@H]2CCC)C(=O)C(=O)N1CCC12CC3CC(CC(C3)C1)C2
pIC50 [11]: < 4.00
pIC50 [12]: 5.19

O=C1NC[C@H](Cc2ccccc2)N(C[C@@H]2CCCN2C[C@H](Cc2ccccc2)N2C[C@H](Cc3ccc(O)cc3)N(CCC34CC5CC(CC(C5)C3)C4)C(=O)C2=O)C1=O
inhibition [1]: 0%
pIC50 [11]: < 4.00
pIC50 [12]: 4.96
pIC50 [13]: < 4.00
pIC50 (Neutrophil collagenase [14]): < 4.00
pIC50 [15]: < 4.00
pIC50 [16]: < 4.00
inhibition [2]: 0%
inhibition (Neutrophil collagenase [3]): 0%
inhibition [4]: 0%
inhibition [5]: 0%
inhibition [6]: 100%
Activity [17]: Non-toxic
Activity (A549): Non-toxic
Activity (HepG2): Non-toxic
Activity (MDA-MB-231): Non-toxic
inhibition [7]: 44%
inhibition [18]: 62%
inhibition [19]: 0%
inhibition [8]: 0%
inhibition [9]: 0%
inhibition [10]: 0%
inhibition [20]: 0%

CCC[C@H]1CNC(=O)C(=O)N1C[C@@H]1CCCN1C[C@H](Cc1ccc(O)cc1)N1C[C@H](Cc2ccc(O)cc2)N(CC2CCCCC2)C(=O)C1=O
pIC50 [11]: < 4.00
pIC50 [12]: 4.54

CCC[C@H]1CNC(=O)C(=O)N1C[C@@H]1CCCN1C[C@H](Cc1ccc(O)cc1)N1C[C@@H](Cc2ccc3ccccc3c2)N(CCC23CC4CC(CC(C4)C2)C3)C(=O)C1=O
pIC50 [11]: < 4.00
pIC50 [12]: 5.10
